Consider 16 molecules from PubChem BioAssay.

Active and inactive are the calls of the source.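 Rule for the calls, unless noted: active = viability at or below 30% in both replicate assays; inconclusive = viability at or below 30% in just one of the two assays; inactive = the rest.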

Experiment [1] in a line: Her2 expression decrease, cell viability multiplex – SKBR3 breast tumor cells, AlphaScreen, ATP viability, primary screen (AID 461;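 active = Her2 level under about 52% in both replicate screens, with viability over 70% of control, limit read from the data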;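 for Her2 level: lower value means less Her2 protein in the cells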;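 for viability: percent of carrier control wells set as 100% viability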). Conditions: SKBR3 Her2 protein level, 18-24 h, measured here: SKBR3 viability, ATP luminescence, at 10 µM. A general note: In Alpha technology, singlet oxygen from a donor bead excites a nearby acceptor bead.
Experiment [2] concerns the target Receptor tyrosine-protein kinase erbB-2 (Homo sapiens) (UniProt P04626). Described as above. Conditions: 18-24 h, at 10 µM, stronger effect = lower value.
The nature of experiment [3]: reduced viability of SK-BR-3 breast cancer cells – cell-based, 24 h, human, pilot screen (AID 572;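 active = viability at or below 10% of carrier control in both of two separate runs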;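 note: compound exposure lasted between 18 and 24 h rather than exactly 24 h; 100% = carrier-treated control wells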). Conditions: SK-BR-3 viability, CellTiter-Glo luminescence, at 10 µM, stronger effect = lower value.
Experiment [4] can be described thus: HUVEC growth inhibition – cell-based, human, primary screen (AID 575).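 Note: 100% = median of untreated cell wells with 0.1% DMSO on each plate.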 Particulars: HUVEC proliferation, CellTiter-Glo luminescence, 72 h; at 10 µM; stronger effect = lower value. The procedure, abridged:
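Assay system: Primary human umbilical vein endothelial cells | Quantity: 1250 cells per well | Medium: Supplemented EBM, 2% fetal bovine serum | Detection: CellTiter-Glo luminescence measuring cellular ATP | Read-out: % viability vs DMSO wells | Plate: Collagen-coated 384-well format | Times: 72 h exposure, 37 °C, 5% CO2, 30 min RT equilibration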
For orientation: Cellular ATP, detected with luciferase, serves as a proxy for viable cell number.

Experiment [5] in a line: H69AR cell proliferation blockers – human, duplicate replicates, primary screen (AID 580;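 active = viability at or under a set limit in both replicates, limit being median viability minus 3 SD, cut at about 48% in these data, passing the limit was not always enough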;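 note: 100% = mean luminescence of untreated wells and 0% = no signal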). Conditions: H69AR lung tumor cells viability, ATP luminescence, 72 h; at 10 µM; stronger effect = lower value.
Experiment [6] in a line: MRP1 drug-resistance reversers in H69AR cells – cell-based, doxorubicin co-treatment, pilot screen (AID 601;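 active = viability loss from added drug above about 55%, and viability with drug at most 40%, in both replicates, limit read from the data, passing the limit was not always enough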). Particulars: CellTiter-Glo, 72 h, at 10 µM; for differential viability (reversal): stronger effect = higher value.
Experiment [7] is described as follows: yeast transport mutant growth inhibition pilot in 384-well plates, post-Golgi transport modulator project (AID 636; in the data active = inhibition above about 31%). Conditions: absorbance 615 nm, about 18 h, stronger effect = higher value.
Experiment [8] can be described thus: growth suppression of yeast trafficking mutant, preliminary HTS, modulators of trafficking downstream of Golgi apparatus project, 1536-format plate, OD 615 nm (AID 637; in the data active = inhibition above about 30%). Particulars: yeast transport mutant growth, absorbance 615 nm, 18 h; stronger effect = higher value.
The mark [9] stands for this setting: H69AR cells + 2 uM doxorubicin, measured here: viability with 2 uM doxorubicin, stronger effect = lower value.
Setting [10] is: H69AR cells, compound alone cytotoxicity.

Sequence of Receptor tyrosine-protein kinase erbB-2 (Homo sapiens) (P04626 whole entry, looked up): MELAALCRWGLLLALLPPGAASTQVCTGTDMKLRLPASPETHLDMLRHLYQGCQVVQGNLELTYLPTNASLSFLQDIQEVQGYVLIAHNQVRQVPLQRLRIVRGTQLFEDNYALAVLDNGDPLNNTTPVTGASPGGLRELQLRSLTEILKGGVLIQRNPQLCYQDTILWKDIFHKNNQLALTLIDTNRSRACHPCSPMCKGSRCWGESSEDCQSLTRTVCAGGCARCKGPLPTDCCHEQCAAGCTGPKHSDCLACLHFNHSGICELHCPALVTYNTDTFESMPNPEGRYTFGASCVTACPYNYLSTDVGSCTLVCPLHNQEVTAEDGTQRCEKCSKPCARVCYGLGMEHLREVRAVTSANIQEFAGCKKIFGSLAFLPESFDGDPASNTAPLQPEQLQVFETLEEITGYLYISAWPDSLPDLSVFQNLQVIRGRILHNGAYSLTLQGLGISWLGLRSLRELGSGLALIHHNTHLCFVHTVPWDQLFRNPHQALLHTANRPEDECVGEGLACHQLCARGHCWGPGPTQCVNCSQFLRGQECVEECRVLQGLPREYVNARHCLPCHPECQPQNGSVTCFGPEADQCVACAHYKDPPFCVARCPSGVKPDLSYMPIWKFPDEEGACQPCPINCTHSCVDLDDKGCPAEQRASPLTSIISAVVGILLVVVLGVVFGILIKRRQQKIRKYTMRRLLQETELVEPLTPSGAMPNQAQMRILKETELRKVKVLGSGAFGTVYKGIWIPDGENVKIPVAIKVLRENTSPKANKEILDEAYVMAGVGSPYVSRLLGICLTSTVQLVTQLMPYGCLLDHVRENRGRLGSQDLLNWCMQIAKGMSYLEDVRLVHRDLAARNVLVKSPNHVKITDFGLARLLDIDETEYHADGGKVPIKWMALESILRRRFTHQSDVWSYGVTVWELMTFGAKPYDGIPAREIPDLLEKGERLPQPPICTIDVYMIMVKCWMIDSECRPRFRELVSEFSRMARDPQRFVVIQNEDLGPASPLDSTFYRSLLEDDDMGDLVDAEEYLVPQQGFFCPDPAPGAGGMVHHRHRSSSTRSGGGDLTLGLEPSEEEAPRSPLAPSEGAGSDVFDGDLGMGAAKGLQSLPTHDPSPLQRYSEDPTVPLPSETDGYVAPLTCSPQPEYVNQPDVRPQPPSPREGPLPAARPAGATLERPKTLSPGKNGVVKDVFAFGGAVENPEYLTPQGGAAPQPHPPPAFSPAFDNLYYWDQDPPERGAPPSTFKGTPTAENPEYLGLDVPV

As usually defined, the viability is a read-out of living cells in per cent, often relative to untreated cells. The inhibition is the change of the read-out against control, counted positive when it falls. As for `Cc1nn(-c2ccccc2)c2c1C(c1c(C)[nH]c(C#N)c1C)C(C#N)=C(N)O2` (stereo not given), the viability in experiment [1] was 88%; in experiment [3], 88% (inactive); in experiment [4], 85.5% (inactive); in experiment [5] it was 92.7% (inactive); in experiment [6] (setting [9]) it was 106%; in experiment [6] (setting [10]), 92.7%. Further, the Her2 level in experiment [2] is 86.5% (inactive). The differential viability (reversal) in experiment [6] (H69AR cells + 2 uM doxorubicin) is -13.2% (inactive). Moreover, the inhibition was -4.13% (inactive) in experiment [7] and -5.25% (inactive) in experiment [8].

For `CC(O)c1nc2ccccc2n1C1CCCCC1` (stereo not given), the viability in experiment [1] was 104%; in experiment [3] it was 104% (inactive); in experiment [4], 124% (inactive); in experiment [5], 97.2% (inactive); in experiment [6] (setting [9]), 85.9%; in experiment [6] (setting [10]), 97.2%. The Her2 level in experiment [2] was 91.5% (inactive). In experiment [6] (H69AR cells + 2 uM doxorubicin), the differential viability (reversal) was 11.3% (inactive). Further, the inhibition in experiment [7] was -1.18% (inactive); in experiment [8] it was 3.55% (inactive).

As for `COC(=O)C(O)(CC(=O)c1ccc(OC)cc1)C(F)(F)F` (stereo not given), the viability in experiment [1] is 100%; in experiment [3], 100% (inactive); in experiment [4] it was 91.5% (inactive); in experiment [5], 95.9% (inactive); in experiment [6] (setting [9]), 95.3%; in experiment [6] (setting [10]) it was 95.9%. Also, the Her2 level in experiment [2] was 98% (inactive). For the same molecule, the differential viability (reversal) in experiment [6] (H69AR cells + 2 uM doxorubicin) is 0.63% (inactive). The inhibition in experiment [7] was -1.33% (inactive); in experiment [8], -5% (inactive).

Take `COc1ccc(Cn2c(-c3ccco3)nc3oc4ccccc4c(=O)c3c2=O)cc1`: the viability was 87.5% in experiment [1]; 87.5% (inactive) in experiment [3]; 101% (inactive) in experiment [4]; 98.2% (inactive) in experiment [5]; 84% in experiment [6] (setting [9]); 98.2% in experiment [6] (setting [10]). Further, the Her2 level in experiment [2] was 92.5% (inactive). The differential viability (reversal) in experiment [6] (H69AR cells + 2 uM doxorubicin) was 14.2% (inactive). Also, the inhibition in experiment [7] is -0.67% (inactive); in experiment [8], 6.45% (inactive).

On to `CCOC(=O)c1c(C)c(C(=O)NCC2CCCO2)c(C)n1C` (stereo not given), for which the viability is 100% in experiment [1]; 100% (inactive) in experiment [3]; 83.5% (inactive) in experiment [4]; 92.2% (inactive) in experiment [5]; 80.3% in experiment [6] (setting [9]); 92.2% in experiment [6] (setting [10]). For the same molecule, the Her2 level in experiment [2] is 82.5% (inactive). In experiment [6] (H69AR cells + 2 uM doxorubicin), the differential viability (reversal) was 11.9% (inactive). In addition, the inhibition is -1.71% (inactive) in experiment [7] and 1.59% (inactive) in experiment [8].

Take `Cn1cccc1-c1cc(C(=O)O)[nH]n1`: the viability in experiment [1] was 129%; in experiment [3] it was 129% (inactive); in experiment [4] it was 106% (inactive); in experiment [5] it was 93.8% (inactive); in experiment [6] (setting [9]), 101%; in experiment [6] (setting [10]) it was 93.8%. Also, in experiment [2], the Her2 level was 110% (inactive). In experiment [6] (H69AR cells + 2 uM doxorubicin), the differential viability (reversal) was -7.12% (inactive). In addition, the inhibition in experiment [7] is -4.61% (inactive); in experiment [8], 1.64% (inactive).

Regarding `COCCCNC(=O)C(Cc1ccccc1)NS(=O)(=O)c1ccc2c(c1)c(=O)n(C)c(=O)n2C` (stereo not given), the viability was 101% in experiment [1]; 101% (inactive) in experiment [3]; 96.8% (inactive) in experiment [4]; 89.2% (inactive) in experiment [5]; 85.9% in experiment [6] (setting [9]); 89.2% in experiment [6] (setting [10]). Moreover, the Her2 level in experiment [2] is 95.5% (inactive). Also, the differential viability (reversal) in experiment [6] (H69AR cells + 2 uM doxorubicin) is 3.26% (inactive). For the same molecule, the inhibition in experiment [7] was -2.63% (inactive); in experiment [8] it was -3.97% (inactive).

With `c1ccc2c(c1)CNC1(CCCCC1)C2`, the viability in experiment [1] was 103%; in experiment [3], 103% (inactive); in experiment [4], 103% (inactive); in experiment [5], 102% (inactive); in experiment [6] (setting [9]), 88.6%; in experiment [6] (setting [10]), 102%. The Her2 level in experiment [2] was 94.5% (inactive). For the same molecule, in experiment [6] (H69AR cells + 2 uM doxorubicin), the differential viability (reversal) was 12.9% (inactive). The inhibition in experiment [7] is -8.63% (inactive); in experiment [8], 1.27% (inactive).

Take `N#Cc1c(NC(NC(=O)c2ccco2)C(=O)c2ccccc2)sc2c1CCCC2` (stereo not given): the viability in experiment [1] is 86.5%; in experiment [3], 86.5% (inactive); in experiment [4] it was 70.7% (inactive); in experiment [5], 86.4% (inactive); in experiment [6] (setting [9]) it was 92.8%; in experiment [6] (setting [10]), 86.4%. For the same molecule, in experiment [2], the Her2 level was 73.5% (inactive). Besides, the differential viability (reversal) in experiment [6] (H69AR cells + 2 uM doxorubicin) was -6.42% (inactive). For the same molecule, the inhibition in experiment [7] is 80.4% (active); in experiment [8], 18% (inactive).

With `O=C(CN(CCc1ccccc1)C(=O)CNS(=O)(=O)c1ccccc1)NCC1CCCO1` (stereo not given), the viability in experiment [1] was 91%; in experiment [3] it was 91% (inactive); in experiment [4], 86.9% (inactive); in experiment [5], 102% (inactive); in experiment [6] (setting [9]) it was 96.2%; in experiment [6] (setting [10]), 102%. Moreover, the Her2 level in experiment [2] was 87.5% (inactive). In addition, the differential viability (reversal) in experiment [6] (H69AR cells + 2 uM doxorubicin) is 5.36% (inactive). Also, the figures for the inhibition in experiment [7] and in experiment [8] were -0.81% (inactive) and -2.13% (inactive), respectively.

As to `COC(=O)CSc1cc(C)nc(NC(C)=O)n1`, the viability in experiment [1] was 93.5%; in experiment [3], 93.5% (inactive); in experiment [4], 102% (inactive); in experiment [5], 101% (inactive); in experiment [6] (setting [9]), 94.2%; in experiment [6] (setting [10]), 101%. Moreover, the Her2 level in experiment [2] is 83.5% (inactive). For the same molecule, the differential viability (reversal) in experiment [6] (H69AR cells + 2 uM doxorubicin) is 6.47% (inactive). Moreover, the inhibition in experiment [7] is -3.92% (inactive); in experiment [8] it was -0.95% (inactive).

Consider `CCSc1nnc(NC(=O)C2CCCN(S(=O)(=O)c3cnc[nH]3)C2)s1` (stereo not given), for which the viability in experiment [1] was 105%; in experiment [3] it was 105% (inactive); in experiment [4] it was 89.9% (inactive); in experiment [5], 91.3% (inactive); in experiment [6] (setting [9]), 89.4%; in experiment [6] (setting [10]), 91.3%. Moreover, the Her2 level in experiment [2] is 97.5% (inactive). In addition, the differential viability (reversal) in experiment [6] (H69AR cells + 2 uM doxorubicin) was 1.98% (inactive). Also, the inhibition in experiment [7] is -2.27% (inactive); in experiment [8] it was 2.83% (inactive).

`Nc1ccc(C(=O)OCCCc2nc3ccccc3[nH]2)cc1`: the viability was 92% in experiment [1]; 92% (inactive) in experiment [3]; 97.9% (inactive) in experiment [4]; 99.1% (inactive) in experiment [5]; 97.4% in experiment [6] (setting [9]); 99.1% in experiment [6] (setting [10]). Also, in experiment [2], the Her2 level was 107% (inactive). Further, the differential viability (reversal) in experiment [6] (H69AR cells + 2 uM doxorubicin) was 1.74% (inactive). Further, the values for the inhibition in experiment [7] and in experiment [8] were 5.41% (inactive) and -19.1% (inactive), respectively.

For the molecule `Cc1csc2ncc(C(=O)N3CCc4ccccc43)c(=O)n12`, the viability in experiment [1] was 95.5%; in experiment [3] it was 95.5% (inactive); in experiment [4], 86% (inactive); in experiment [5] it was 89% (inactive); in experiment [6] (setting [9]), 92.5%; in experiment [6] (setting [10]), 89%. The Her2 level in experiment [2] was 109% (inactive). Besides, the differential viability (reversal) in experiment [6] (H69AR cells + 2 uM doxorubicin) was -3.54% (inactive). Also, the figures for the inhibition in experiment [7] and in experiment [8] were -7.2% (inactive) and 4% (inactive), respectively.

Turning to `Cc1nc2sc(C(c3ccco3)N3CCN(c4ccccc4F)CC3)c(O)n2n1` (stereo not given), the viability in experiment [1] was 97%; in experiment [3], 97% (inactive); in experiment [4], 101% (inactive); in experiment [5] it was 97.5% (inactive); in experiment [6] (setting [9]), 90.3%; in experiment [6] (setting [10]) it was 97.5%. In experiment [2], the Her2 level was 85% (inactive). In experiment [6] (H69AR cells + 2 uM doxorubicin), the differential viability (reversal) was 7.17% (inactive). In addition, the figures for the inhibition in experiment [7] and in experiment [8] were -6.27% (inactive) and 0.95% (inactive), respectively.

Turning to `O=C(c1ccco1)N1CCN(c2ccc(Cl)cc2)CC1`, the viability was 86% in experiment [1]; 86% (inactive) in experiment [3]; 95.6% (inactive) in experiment [4]; 99.8% (inactive) in experiment [5]; 80.8% in experiment [6] (setting [9]); 99.8% in experiment [6] (setting [10]). The Her2 level in experiment [2] was 116% (inactive). Moreover, the differential viability (reversal) in experiment [6] (H69AR cells + 2 uM doxorubicin) was 19.1% (inactive). In addition, the inhibition in experiment [7] was -0.93% (inactive); in experiment [8], -5.4% (inactive).
